Assay results taken from PubChem BioAssay.
The source made the active and inactive calls.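 How the source made its calls, unless noted: active means GFP response above 150% of the DMSO level; inconclusive means fewer than 70 events counted for a yeast strain; inactive means the rest.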

Columns and labels:
[1] = RPL19A-GFP modulators, yeast TOR pathway, confirmation, cell-based, S. cerevisiae, flow cytometry, cherry picks, mother/daughter gates (AID 2270;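 active means GFP response below 50% of the DMSO control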); settings: S. cerevisiae RPL19A-GFP strain, 3 h, at 10 µM, stronger effect = lower value, 100 = same GFP as DMSO wells
[2] = LAP4-GFP expression modulators in yeast, confirmation, cell-based, cherry picks, flow cytometry, mother/daughter gates (AID 2271;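 active means GFP response above 150% of the DMSO control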;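 further: ratio of sample to DMSO plate mean so 100% equals DMSO level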); settings: S. cerevisiae LAP4-GFP strain, 3 h, at 10 µM, stronger effect = higher value, 100 means same as DMSO control
Outline: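 System: Alexa 633-stained baker's yeast GFP-fusion strain; quantity: 0.2 OD600 cells; timing: compound exposure 3 h at 30 °C, end-over-end rotation; detection: HT flow cytometry, GFP fluorescence channel; measure: per-gate (all, mother, daughter) GFP response vs DMSO; control set: DMSO-only negative wells, rapamycin 400 ng/mL positive wells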

[3] = modulators of MEP2-GFP levels in yeast, confirmation, S. cerevisiae, flow cytometry GFP, cherry picks (AID 2272;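 active means GFP response above 150% of the DMSO control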;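 further: ratio of well signal to plate DMSO mean so 100% equals DMSO level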); settings: S. cerevisiae MEP2-GFP strain, 3 h, at 10 µM, stronger effect = higher value
[4] = AGP1-GFP expression modulators, hit retest, confirmation, cell-based, flow cytometry, S. cerevisiae, cherry picks (AID 2273);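 further: median GFP channel fluorescence over the whole cell population gate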; settings: S. cerevisiae AGP1-GFP strain, 3 h, at 10 µM
[5] = modulators of CIT2-GFP expression in yeast, confirmation, S. cerevisiae, GFP fusion, cherry picks, mother/daughter gates (AID 2274); settings: S. cerevisiae CIT2-GFP strain, flow cytometry, 3 h, at 10 µM, stronger effect = higher value
[6] = measured here: daughter cell gate
[7] = measured here: mother cell gate
[8] = measured here: daughter cell gate response
[9] = measured here: mother cell gate response

Row | SMILES | GFP response vs DMSO [1] | GFP response vs DMSO [1, 6] [%] | GFP response vs DMSO [1, 7] [%] | GFP response relative to DMSO [2] | GFP response relative to DMSO [2, 8] [%] | GFP response relative to DMSO [2, 9] [%] | GFP response vs DMSO [3] | GFP response, % of DMSO [4] | GFP response, % of DMSO [5] | GFP response, % of DMSO [5, 6] [%] | GFP response, % of DMSO [5, 7] [%]
1 | N/C(Cc1ccc(Cl)cc1)=N\OC(=O)c1cccc2ccccc12 | 96.2% (inactive) | 82.1 | 82.6 | 199% (active) | 127 | 188 | 126% (inactive) | 88.1% (inactive) | 139% (inactive) | 97.4 | 127
2 | CC(=O)Nc1cccc(/C(C)=N/NC(=O)c2ccccc2Cl)c1 | 98.2% (inactive) | 97.9 | 98.7 | 102% (inactive) | 102 | 99.3 | 100% (inactive) | 101% (inactive) | 99.7% (inactive) | 101 | 99.7
3 | O=C(NCc1cccnc1)c1cnc2n(c1=O)CCS2 | 101% (inactive) | 101 | 101 | 101% (inactive) | 104 | 100 | 99.3% (inactive) | 102% (inactive) | 98.6% (inactive) | 101 | 99.3
4 | O=C1C2C3C=CC(CNS(=O)(=O)c4ccccc4)(O3)C2C(=O)N1c1ccc(Cl)cc1 (stereo not drawn) | 102% (inactive) | 103 | 102 | 110% (inactive) | 109 | 109 | 114% (inactive) | 99.7% (inactive) | 111% (inactive) | 113 | 108
5 | Cc1ccc(C(=O)/C=C/C(=O)c2ccc(C)cc2)cc1 | 103% (inactive) | 104 | 97.7 | 195% (active) | 190 | 201 | 101% (inactive) | 111% (inactive) | 95.9% (inactive) | 100 | 84.8
6 | O=C(Cc1ccc(-c2ccccc2)cc1)OCC(=O)N1CCCC1=O | 96.5% (inactive) | 93.9 | 97.2 | 112% (inactive) | 111 | 114 | 97.8% (inactive) | 96.3% (inactive) | 91.3% (inactive) | 89.9 | 91.2
7 | CSc1nc(N2CCN(c3ccccc3Cl)CC2)c2ccccc2n1 | 96.2% (inactive) | 96.7 | 95.2 | 98.9% (inactive) | 101 | 98.4 | 110% (inactive) | 102% (inactive) | 97.2% (inactive) | 97.6 | 97.1
8 | COc1ccc2cc(-c3cc(C(=O)O)c4ccccc4n3)ccc2c1 | 98.6% (inactive) | 95.9 | 98.2 | 99.8% (inactive) | 100 | 101 | 107% (inactive) | 96.5% (inactive) | 145% (inactive) | 128 | 152
9 | CCN(Cc1ccccc1)S(=O)(=O)c1ccc(C(=O)Nc2nnc(-c3ccccc3OC)o2)cc1 | 98.4% (inactive) | 98.6 | 98.4 | 94.1% (inactive) | 92.8 | 94 | 102% (inactive) | 96.4% (inactive) | 98.3% (inactive) | 97.2 | 99.7
10 | CCOC(=O)C1(Cc2ccccc2Cl)CCN(C(=O)CCn2ccnc2C)CC1 | 96.6% (inactive) | 97.3 | 97.2 | 101% (inactive) | 104 | 99.5 | 99.5% (inactive) | 100% (inactive) | 97.8% (inactive) | 98.3 | 98
11 | Cc1ccccc1N1C(=O)c2cccc3c(N(C)CCO)ccc(c23)C1=O | 99.5% (inactive) | 99.8 | 100 | 100% (inactive) | 99.3 | 98.5 | 104% (inactive) | 103% (inactive) | 101% (inactive) | 102 | 100
12 | O=C(Nc1ccccc1C(F)(F)F)c1cc(-c2ccc(O)cc2)on1 | 98.8% (inactive) | 97 | 99.2 | 108% (inactive) | 102 | 108 | 102% (inactive) | 94% (inactive) | 101% (inactive) | 98.3 | 98
13 | O=C(O)c1cccc(S(=O)(=O)N2Cc3ccccc3C2)c1 | 96.9% (inactive) | 97.3 | 95.9 | 106% (inactive) | 101 | 108 | 101% (inactive) | 104% (inactive) | 100% (inactive) | 99.3 | 100
14 | Cc1oc2c(CN3CCCC(C)C3)c(O)ccc2c(=O)c1-c1ccccc1 (stereo not drawn) | 102% (inactive) | 102 | 104 | 143% (inactive) | 151 | 141 | 141% (inactive) | 107% (inactive) | 147% (inactive) | 152 | 143
15 | O=C(Cn1c(=O)oc2cc(S(=O)(=O)N3CCCC3)ccc21)Nc1ccccc1Br | 93.7% (inactive) | 92.6 | 94.3 | 97.9% (inactive) | 97.6 | 96.1 | 102% (inactive) | 99.9% (inactive) | 101% (inactive) | 103 | 102
16 | COc1ccc(NC2=C(Cl)C(=O)N(CCc3ccccc3)C2=O)c(OC)c1 | 98% (inactive) | 96.6 | 97.2 | 102% (inactive) | 101 | 104 | 98.8% (inactive) | 97.9% (inactive) | 98.4% (inactive) | 98.4 | 97.7
17 | N=c1n(CCN2CCCCC2)c2ccccc2n1CC(=O)c1ccc(Cl)c(Cl)c1 | 99.5% (inactive) | 99 | 100 | 101% (inactive) | 100 | 102 | 100% (inactive) | 99.4% (inactive) | 96.5% (inactive) | 93.2 | 78.3

Row | SMILES | GFP response vs DMSO [1] | GFP response vs DMSO [1, 6] [%] | GFP response vs DMSO [1, 7] [%] | GFP response relative to DMSO [2] | GFP response relative to DMSO [2, 8] [%] | GFP response relative to DMSO [2, 9] [%] | GFP response vs DMSO [3] | GFP response, % of DMSO [4] | GFP response, % of DMSO [5] | GFP response, % of DMSO [5, 6] [%] | GFP response, % of DMSO [5, 7] [%]
18 | Cc1ccsc1/C=N/Nc1ncc(Cl)cc1Cl | 97% (inactive) | 94.2 | 85.8 | 177% (active) | 107 | 189 | 109% (inactive) | 83.7% (inactive) | 100% (inactive) | 101 | 84.6
19 | O=C(NCC(c1ccc(F)cc1)N1CCOCC1)c1cc(F)c(F)c(F)c1F (stereo not drawn) | 100% (inactive) | 99.6 | 101 | 102% (inactive) | 102 | 102 | 101% (inactive) | 102% (inactive) | 102% (inactive) | 101 | 101
20 | Cc1onc(-c2ccccc2)c1C(=O)NC(=S)NNC(=O)c1ccco1 | 101% (inactive) | 101 | 102 | 102% (inactive) | 104 | 103 | 102% (inactive) | 98.1% (inactive) | 104% (inactive) | 106 | 99.7
21 | CCCCn1c(-c2csc3c2CCCC3)n[nH]c1=S | 91.5% (inactive) | 88.2 | 94.1 | 122% (inactive) | 117 | 128 | 93.3% (inactive) | 95.6% (inactive) | 80.6% (inactive) | 77.9 | 80.5
22 | CCn1c(=O)c(C(=O)NCc2ccc(OC)c(OC)c2)c(O)c2ccccc21 | 97.6% (inactive) | 99.1 | 99.2 | 94.1% (inactive) | 92.8 | 94 | 100% (inactive) | 103% (inactive) | 105% (inactive) | 106 | 106
23 | COc1cccc(/C=N\NC(=O)c2cc(OCC(F)(F)F)ccc2OCC(F)(F)F)c1 | 98.6% (inactive) | 99.1 | 97.9 | 94.1% (inactive) | 92.8 | 92.9 | 100% (inactive) | 96% (inactive) | 99.7% (inactive) | 101 | 98.5
24 | O=[N+]([O-])c1ccc(SCCc2ccncc2)cc1 | 94.8% (inactive) | 97.4 | 95.4 | 99.2% (inactive) | 99.2 | 98.3 | 96.2% (inactive) | 98.7% (inactive) | 99.7% (inactive) | 101 | 101
25 | Nc1ccc2nc(-c3ccc(-c4nc5ccc(N)cc5[nH]4)cc3)[nH]c2c1 | 99.3% (inactive) | 100 | 96.1 | 111% (inactive) | 108 | 94.4 | 112% (inactive) | 99.1% (inactive) | 108% (inactive) | 92.3 | 93.8
26 | CCOC(=O)CNc1c(-c2ccc(O)cc2)nc2ccc(Cl)cn12 | 101% (inactive) | 99.8 | 101 | 96.5% (inactive) | 95 | 97.5 | 102% (inactive) | 95.4% (inactive) | 96.4% (inactive) | 96.4 | 95.6
27 | CCc1nnc(NC(=O)c2ccc(S(=O)(=O)N(CC)Cc3ccccc3)cc2)o1 | 98.4% (inactive) | 97.8 | 98.8 | 102% (inactive) | 105 | 99.5 | 102% (inactive) | 101% (inactive) | 105% (inactive) | 106 | 104
28 | COc1ccc(N2CCN(C(=O)C3CCCN(S(=O)(=O)c4ccc(C)cc4)C3)CC2)cc1 (stereo not drawn) | 95.2% (inactive) | 97.4 | 93.4 | 103% (inactive) | 104 | 104 | 105% (inactive) | 97.3% (inactive) | 103% (inactive) | 97.4 | 105
29 | O=C1CC(SCCO)C(=O)N1c1ccc(Oc2ccccc2)cc1 (stereo not drawn) | 99.7% (inactive) | 98.7 | 101 | 103% (inactive) | 105 | 104 | 104% (inactive) | 103% (inactive) | 104% (inactive) | 101 | 106
30 | O=c1c2c(-c3ccc(Cl)cc3)csc2ncn1/N=C/c1cccc([N+](=O)[O-])c1O | 99.3% (inactive) | 99.3 | 98.6 | 97.7% (inactive) | 95 | 99.5 | 99.5% (inactive) | 96.2% (inactive) | 99.3% (inactive) | 98.3 | 98
31 | CCCc1[nH]nc2c1C(c1ccc(OC)c(CSC3=NCCS3)c1)C(C#N)=C(N)O2 (stereo not drawn) | 96.8% (inactive) | 97.3 | 97.6 | 109% (inactive) | 109 | 107 | 97.5% (inactive) | 105% (inactive) | 95% (inactive) | 94.6 | 94.5
32 | O=C(O)CSC1CC(=O)N(c2cccc(Cl)c2)C1=O (stereo not drawn) | 96.7% (inactive) | 97.3 | 94.6 | 104% (inactive) | 101 | 104 | 110% (inactive) | 101% (inactive) | 104% (inactive) | 105 | 104
33 | O=C1CC(Sc2nnnn2C2CCCCC2)C(=O)N1c1ccccc1 (stereo not drawn) | 94.3% (inactive) | 95.5 | 94.8 | 107% (inactive) | 104 | 107 | 97.5% (inactive) | 99.3% (inactive) | 95% (inactive) | 94.6 | 93.3
